CSC inhib – cancer stem cell inhibition; cancer stem cell-like cells viability, luminescence; inhibition, % at 7.5 µM; hit rate 1.1% among 300,000; in the data active = inhibition above about 75%; inconclusive = no clear call, values can overlap the other calls; tested in HMLE shEcad cells
UPR XBP1 act – activators of adaptive arm of unfolded protein response (XBP1); activation, % at 20 µM; CHO-XBP1 luciferase reporter, IRE1-XBP1 UPR activation, luminescence; percent of tunicamycin response, DMSO as zero; hit rate 0.33% among 330,000; AID 463104;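 active = versus positive control, 20 µM dose yields 30% or more activation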;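 note: 100% = tunicamycin at 10 µg/mL and 0% = DMSO only wells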
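Material: CHO-XBP1 cells stably carrying IRE1-XBP1-driven luciferase reporter | Medium: F12 with 10% serum | Compound dosing: 20 µM single concentration, DMSO 1% | Incubation: Overnight seeding at 37 °C, 6 h compound treatment at 37 °C | Detection: Steady-Glo luminescence read | Read-out basis: % activation of reporter signal versus tunicamycin and DMSO controls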
UPR CHOP act – apoptotic UPR (CHOP) activation; hit rate 0.34% among 330,000; CHO-CHOP luciferase reporter, luminescence; percent of tunicamycin response over DMSO baseline; activation, % at 10 µM;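 active = at 10 µM dose, activation of 40% or more, normalized to positive control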;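 note: 100% = tunicamycin at 10 µg/mL and 0% = DMSO alone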
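System: CHO-CHOP luciferase reporter cell line | Buffer or medium: F12 medium containing 10% fetal bovine serum | Doses: One dose, 10 µM in 0.5% DMSO | Times: 6 h compound exposure at 37 °C after overnight seeding | Signal: Luciferase luminescence | Read-out: % activation vs tunicamycin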
T cruzi inh – T. cruzi replication inhibition | inhibition, % (concentration not given with the values) | AID 1885 | T. cruzi beta-gal in NIH3T3, luminescence, 90 h | hit rate 1.4% among 300,000;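 active = mean inhibition across valid replicates above about 55%, limit read from the data; inconclusive = mean below that limit but half or more replicates reach it; inactive = mean below it, under half of replicates reach it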;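 note: signal also drops with host cell toxicity which is not excluded here; 0% = plate median of DMSO wells and 100% = zero luminescence signal; higher percent means less beta-gal luminescence so fewer parasites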
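Material: NIH/3T3 host cells with β-galactosidase reporter T. cruzi; Input: 5,000 host fibroblasts per well; Medium: DMEM, 2% fetal bovine serum; Compound: 50 nL DMSO compound solution per well; Schedule: 3 h host attachment, then at least 90 h co-culture; Detection: luminescent β-galactosidase signal after 60 min lysis.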
Beta cell apopt – beta cell apoptosis inhibition | protection from apoptosis, % (concentration not given with the values) | hit rate 0.8% among 300,000 | AID 435005 | INS-1E cytokine-induced death, ATP luminescence, 48 h; percent of positive-control rescue, neutral wells zero;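 active = Every replicate reaches about 75%, or at least half do and their mean reaches it too, limit read from the data; inconclusive = At least half of replicates reach the limit but their mean does not; inactive = Under half of replicates reach the limit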;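 note: 0% = cytokine-treated negative control wells and 100% = positive control rescue; higher means more ATP so stronger rescue from cytokine killing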
Mdm2 MdmX PPI – human Mdm2/MdmX binding inhibition; inhibition, % at 8 µM; AID 485346; hit rate 3% among 330,000; SaOS-2 split-luciferase Mdm2/MdmX complementation, luminescence; O15151+Q00987;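 active = inhibition of at least 50% at 8 µM in the primary screen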
Target sequence (O15151 whole entry, looked up): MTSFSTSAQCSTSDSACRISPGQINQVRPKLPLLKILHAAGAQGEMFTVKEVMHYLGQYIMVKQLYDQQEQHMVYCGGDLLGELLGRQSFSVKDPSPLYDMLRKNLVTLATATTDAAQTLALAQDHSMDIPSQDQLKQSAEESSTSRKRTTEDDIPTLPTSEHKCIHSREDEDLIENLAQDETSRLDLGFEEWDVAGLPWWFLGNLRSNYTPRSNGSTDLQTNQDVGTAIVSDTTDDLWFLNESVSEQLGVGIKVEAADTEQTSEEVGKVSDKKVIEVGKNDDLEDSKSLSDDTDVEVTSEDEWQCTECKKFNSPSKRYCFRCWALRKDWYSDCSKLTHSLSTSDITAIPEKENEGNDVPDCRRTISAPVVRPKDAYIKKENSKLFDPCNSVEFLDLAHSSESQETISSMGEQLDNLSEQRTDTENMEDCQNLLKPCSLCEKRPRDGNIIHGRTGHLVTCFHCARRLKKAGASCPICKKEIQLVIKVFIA
Target sequence (Q00987 whole entry, looked up): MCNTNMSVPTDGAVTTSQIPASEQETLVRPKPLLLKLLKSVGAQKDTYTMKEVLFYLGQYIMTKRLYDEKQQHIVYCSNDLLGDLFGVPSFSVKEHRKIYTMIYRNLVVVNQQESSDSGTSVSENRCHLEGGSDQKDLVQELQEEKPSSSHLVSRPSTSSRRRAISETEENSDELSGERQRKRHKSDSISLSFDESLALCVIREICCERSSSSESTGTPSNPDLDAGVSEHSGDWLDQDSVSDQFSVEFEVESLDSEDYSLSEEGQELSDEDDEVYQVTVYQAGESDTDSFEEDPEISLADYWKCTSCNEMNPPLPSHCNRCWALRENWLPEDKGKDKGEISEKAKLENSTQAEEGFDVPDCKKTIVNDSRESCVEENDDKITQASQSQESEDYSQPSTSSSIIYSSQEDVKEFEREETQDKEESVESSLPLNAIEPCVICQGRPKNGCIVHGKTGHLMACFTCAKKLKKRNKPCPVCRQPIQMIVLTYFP
Mdm2-MdmX conf – confirmation of human Mdm2/MdmX interaction inhibitors. inhibition, % at 8 µM. hit rate 55% among 10,000. shares compounds with Mdm2 MdmX PPI. Mdm2-MdmX binding, luminescent assay. AID 489028; in the data active = inhibition above about 40%
FLuc counter – counter-screen for Mdm2/MdmX inhibitors: full-length luciferase. inhibition, % at 8 µM. shares compounds with Mdm2 MdmX PPI. SaOS-2 full-length luciferase counterscreen, luminescence. hit rate 77% among 6,200;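 active = mean inhibition at 8 µM reaching about 37%, which flags the compound as non-specific, limit read from the data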;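 note: p53-null SaOS-2 cells with luciferase driven by a doxycycline-inducible promoter; compound on cells about two nights before reading with doxycycline added after day one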
* hit, by the source's call; u = inconclusive; x = no result shown. A selection: hits, their analogues and other compounds. The true share with any hit is near 5%.

SMILES | CSC inhib | UPR XBP1 act | UPR CHOP act | T cruzi inh | Beta cell apopt | Mdm2 MdmX PPI | Mdm2-MdmX conf | others
O=C(O)c1ccccc1C(=O)Nc1ccccc1 | -1.9 | 0.3 | -0.5 | -10.1 | x | 1.1 | x
C/C(CC(=O)N(C(C)C)C(C)C)=N\NC(=O)c1ccccc1Br | -1.5 | 0.6 | -1.2 | 2.8 | 1.4 | -21.6 | x
O=C(Cn1cnc2c(nnn2-c2cccc(F)c2)c1=O)Nc1ccc2c(c1)OCCO2 | -12.0 | -4.2 | 1.6 | -6.9 | x | 52.1* | 20.7
Cc1ccc(C(=O)NNS(=O)(=O)c2ccc(F)cc2)cc1 | -7.4 | -2.0 | 0.9 | -2.7 | -6.5 | -0.9 | x
CCCC(=O)NC(c1ccc(OC)c(OC)c1)c1cc(Cl)c2cccnc2c1O (stereo not drawn) | -9.8 | 1.5 | -0.6 | 55.5* | 91.5* | 72.8* | 60.0* | FLuc counter=27.9
O=C(Nc1nnc(C2CC2)s1)c1cncc(Br)c1 | -1.3 | 1.1 | 2.6 | x | 1.7 | -23.1 | x
CCOC(=O)c1sc(NC(=O)c2cc(-c3ccccc3C)nc3ccccc23)c(C#N)c1C | 88.7* | -3.8 | 5.3 | 3.9 | 39.0 | 97.1* | 92.2* | FLuc counter=32.4
Cc1cc(N2CCN(c3ccccc3)CC2)nc(NCc2ccccc2)n1 | -14.1 | 1.0 | -0.3 | 55.3* | 36.3 | 75.7* | 32.5
CC(OC(=O)/C=C/c1ccc2ccccc2n1)C(=O)Nc1ccc(S(N)(=O)=O)cc1 (stereo not drawn) | 26.7 | -3.3 | -0.8 | -10.7 | -12.2 | 72.4* | 49.1* | FLuc counter=66.3*
O=C(CNC(=O)c1ccc(OC(F)F)cc1)Nc1cccc(S(=O)(=O)N2CCCC2)c1 | 1.8 | -1.3 | 0.8 | 6.9 | -2.2 | 16.6 | x
O=C(CN1C(=O)c2ccccc2S1(=O)=O)c1ccc(F)cc1 | 8.6 | -9.9 | -7.2 | -9.9 | -5.7 | 83.4* | 68.2* | FLuc counter=80.6*
CC(C)c1cccc(C(C)C)c1NC(=O)c1ccccc1 | 12.8 | -2.3 | -0.8 | 2.2 | -3.4 | 7.4 | x
O=C(C1CC1)N1CCN(S(=O)(=O)c2ccc3c(c2)OCCO3)CC1 | -7.6 | -3.0 | -1.9 | -5.7 | -0.5 | 14.1 | x
C=CCSc1nnc(N2C(=O)C(O)=C(C(=O)c3ccco3)C2c2ccccc2F)s1 (stereo not drawn) | -6.6 | -0.3 | 0.6 | -7.3 | -5.1 | -7.8 | x
COc1ccc(-c2csc3ncnc(NCCO)c23)cc1 | -8.8 | -4.6 | 0.6 | -24.8 | 2.9 | 70.6* | 59.2* | FLuc counter=26.2
COc1cccc(NC(=O)CSc2nc3c(sc4ccccc43)c(=O)n2CCN(C)C)c1 | 1.6 | 0.0 | 0.5 | -11.0 | -16.7 | -11.6 | x
COC(=O)Nc1nn(-c2ccc(OC)cc2)c(=O)c(C#N)c1C | -3.6 | 1.1 | 0.9 | -16.1 | 1.4 | 6.6 | x
Cc1cc(Cl)ccc1OCCCC(=O)OCC(=O)c1c(N)n(C)c(=O)n(C)c1=O | -8.7 | 0.3 | 0.1 | -14.6 | -8.6 | 6.8 | x
O=C(CCCOc1ccc(Cl)cc1Cl)N/N=C/c1ccccc1 | 52.0 | -2.7 | -0.6 | -12.6 | -1.2 | 18.2 | x
CC(=O)Nc1nc(-c2ccc(Cl)cc2)nc(C)c1C(C)=O | -0.6 | 1.1 | -1.5 | -8.4 | -4.0 | -6.1 | x
COc1ccc(C(=O)CCc2nc3ccccc3s2)cc1 | x | 3.5 | 2.1 | -6.9 | x | -11.0 | x
Cc1cc(NS(=O)(=O)c2ccc(NC(=O)c3ccc([N+](=O)[O-])s3)cc2)nc(C)n1 | 15.7 | 0.3 | -1.7 | x | -6.3 | 11.7 | x
CCOc1cc(CNCCc2ccc(S(N)(=O)=O)cc2)cc(Cl)c1OCc1ccccc1 | 17.5 | 8.9 | 7.7 | 58.3* | 51.0 | 67.2* | 37.0 | FLuc counter=52.7*
COc1ccc(-c2oc3cccnc3c2C#CC2(O)CCCCC2)cc1 | 36.0 | 7.4 | 2.9 | 17.5 | 2.9 | 52.4* | 38.6
CN(CCOc1ccccc1)C(=O)C1CCN(C(=O)c2ccc(F)cc2)CC1 | -0.4 | -4.5 | -1.4 | 5.1 | x | 11.9 | x
SMILES | CSC inhib | UPR XBP1 act | UPR CHOP act | T cruzi inh | Beta cell apopt | Mdm2 MdmX PPI | Mdm2-MdmX conf | others
COc1ccc(OCC(=O)Nc2cc(-c3nn(C)c(=O)c4ccccc34)ccc2N2CCOCC2)cc1 | 17.3 | 4.8 | 1.2 | 1.6 | -15.3 | 66.9* | 19.4
COc1cc([N+](=O)[O-])cc(/C=N/NC(=O)Cn2nc(C)cc2C)c1O | 11.1 | -3.2 | 0.9 | -6.0 | -4.0 | 57.4* | 64.7* | FLuc counter=50.3*
CS(=O)(=O)c1ccc2nc(NC(=O)Nc3ccc(Cl)c(Cl)c3)sc2c1 | -0.3 | 15.0 | 6.4 | 14.4 | 33.4 | 54.4* | 9.2
Cc1ccc(Sc2ccc(NC(=O)CCl)cc2)cc1C | 33.7 | 10.6 | 37.9 | 49.5 | 0.3 | 81.3* | 27.7
C/C(=N\NC(=O)CNC(=O)C(c1ccccc1)c1ccccc1)c1ccc(C(C)(C)C)cc1 | 3.5 | 22.0 | 1.5 | 6.3 | 5.7 | 55.1* | 13.8
CCN(CC(=O)Nc1ccc(OC)c(OC)c1)CC(=O)Nc1ccccc1C(F)(F)F | -15.2 | -1.2 | 1.8 | -6.2 | 0.3 | -0.6 | x
COC(=O)c1sccc1NC(=O)c1csc(C)c1 | 17.7 | 5.3 | 2.3 | 1.5 | 0.7 | -0.8 | x
CCCCN(C)CCCNC(=O)c1cn(CC)c2ccc(S(=O)(=O)N3CCc4ccccc4C3)cc2c1=O | x | -3.0 | 5.1 | 52.5 | -1.4 | 54.2* | 24.2
N#Cc1c(NC(=O)CSc2ncnc3c2cnn3-c2ccccc2Cl)sc2c1CCCC2 | 37.5 | -1.3 | 1.6 | -0.9 | 10.6 | 24.7 | x
COc1ccc(-c2cc(-c3ccc(Cl)cc3)n[nH]2)c(O)c1 | 27.6 | -1.1 | 2.1 | 24.3 | 5.4 | -217.9 | x
Cn1c(=O)c2c(nc(Oc3ccc4ccccc4c3)n2C)n(C)c1=O | 5.7 | 0.8 | -1.4 | -12.3 | -3.7 | 51.9* | 61.6* | FLuc counter=33.6
COc1ccc2cc(C(=O)/C=C/c3cc(OC)c(OC)c(OC)c3)ccc2c1 | 46.4 | -0.8 | 2.8 | 2.8 | -5.7 | 74.6* | 53.9* | FLuc counter=78.1*
Cc1ccc2occ(/C=N/NC(=O)c3ccccc3Br)c(=O)c2c1 | 0.4 | -4.3 | -2.0 | -3.7 | -10.0 | 37.7 | x
COc1cc(/C=C/C(=O)N2CCC=CC2=O)cc(OC)c1OC | 35.6 | -9.7 | 10.8 | x | 8.0 | 99.6* | 63.3* | FLuc counter=26.8
CN(C)CCNc1nc2sc3c(c2c(=O)n1CCc1ccccc1)CCCCC3 | 105.7* | 7.8 | 4.5 | 58.5* | 7.1 | 76.4* | 25.5
CN(C)CCNc1ncnc2c1sc1nc(N3CCCC3)c3c(c12)CC(C)(C)OC3 | x | 6.3 | 1.1 | 37.4 | x | 34.0 | x

Assay outcomes deposited in PubChem by several laboratories.
